Experimental data reported in ChEMBL document CHEMBL3525903 (Drug Metab Dispos, 2013).

Assays:
[1] = molecular target: T1, OCTN2 (Homo sapiens, UniProt O76082); test: Inhibition of OCTN2 (unknown origin) expressed in HEK293 cells assessed as reduction of [3H]carnitine substrate uptake at 100 uM by liquid scintillation counting; type: cell-based; details: HEK293 cells expressing OCTN2, probe [3H]carnitine
T1 sequence (O76082 whole entry): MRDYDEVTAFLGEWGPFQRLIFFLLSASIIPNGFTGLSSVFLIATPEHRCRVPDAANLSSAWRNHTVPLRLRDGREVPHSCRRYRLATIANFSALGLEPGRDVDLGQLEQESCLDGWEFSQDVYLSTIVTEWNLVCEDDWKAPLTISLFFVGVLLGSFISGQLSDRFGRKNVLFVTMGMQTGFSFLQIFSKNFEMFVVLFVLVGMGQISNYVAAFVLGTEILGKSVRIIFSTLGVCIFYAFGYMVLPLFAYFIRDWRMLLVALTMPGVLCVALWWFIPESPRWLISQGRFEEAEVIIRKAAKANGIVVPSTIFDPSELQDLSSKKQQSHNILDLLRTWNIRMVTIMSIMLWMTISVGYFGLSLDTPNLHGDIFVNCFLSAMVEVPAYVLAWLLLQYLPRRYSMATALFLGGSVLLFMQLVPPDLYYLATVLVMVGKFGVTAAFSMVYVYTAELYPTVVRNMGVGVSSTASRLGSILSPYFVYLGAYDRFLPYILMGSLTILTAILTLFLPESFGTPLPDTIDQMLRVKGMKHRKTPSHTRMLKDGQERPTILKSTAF
How it was run: (§1)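 HEK293 cells transiently transfected with OAT, OATP or OCT plasmid (FuGENE6; 24 h, then 24 h more with sodium butyrate), or stable OCTN1/OCTN2 lines; vector-transfected cells as control. Washed, preincubated 15–60 min at 37 °C in modified Krebs-Henseleit/25 mM HEPES buffer. Uptake of radiolabelled substrate, 100 µM inhibitor. Cells lysed in NaOH and counted by scintillation; counts normalised to medium radioactivity and Lowry protein; vector uptake subtracted.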

[2] = molecular target: T2, Organic anion transporter 3 (Homo sapiens, UniProt Q8TCC7); test: Inhibition of OAT3 (unknown origin) expressed in HEK293 cells assessed as reduction of [3H]E-sul substrate uptake by liquid scintillation counting; type: ADME, cell-based
T2 sequence (Q8TCC7 whole entry): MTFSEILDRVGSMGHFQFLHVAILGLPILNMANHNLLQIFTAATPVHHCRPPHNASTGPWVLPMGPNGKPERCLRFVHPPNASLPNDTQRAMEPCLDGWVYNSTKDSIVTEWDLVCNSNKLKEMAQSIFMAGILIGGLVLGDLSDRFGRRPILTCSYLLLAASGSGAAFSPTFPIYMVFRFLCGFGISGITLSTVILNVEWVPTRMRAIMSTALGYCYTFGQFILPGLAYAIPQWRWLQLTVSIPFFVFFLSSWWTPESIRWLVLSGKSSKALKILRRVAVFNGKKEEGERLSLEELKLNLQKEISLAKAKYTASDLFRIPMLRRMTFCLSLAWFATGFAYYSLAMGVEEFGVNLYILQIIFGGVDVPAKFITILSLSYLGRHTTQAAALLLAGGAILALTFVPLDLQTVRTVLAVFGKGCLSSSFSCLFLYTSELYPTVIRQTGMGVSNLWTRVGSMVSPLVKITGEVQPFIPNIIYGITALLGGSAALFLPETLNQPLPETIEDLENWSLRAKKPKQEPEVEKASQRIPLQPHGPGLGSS

[3] = molecular target: T2, Organic anion transporter 3; test: Inhibition of OAT3 (unknown origin) expressed in HEK293 cells assessed as reduction of [3H]E-sul substrate uptake at 100 uM by liquid scintillation counting; type: ADME, cell-based; details: hek293, 100 µM; how it was run: as §1

`CC#CCn1c(N2CCC[C@@H](N)C2)nc2c1c(=O)n(Cc1nc(C)c3ccccc3n1)c(=O)n2C` [LINAGLIPTIN] was tested. Which inhibition at 100 µM [1] did it give?
The inhibition at 100 µM was 15.5%.

What about the IC50 [2] of the same molecule?
The IC50 was > 100 µM.

What about the “inhibition (INH)” value [3] of the same molecule?
Its value is 0%.
